The values below come from PMC7125971 (European Journal of Medicinal Chemistry, 2015).

Entries after “also recorded” stand apart in the source; their conditions may differ.

The subject of series [1] is Para-influenza-3 virus. Nature of the series: organism not typed. Conditions: Vero, read-out: EC50 Para-influenza-3 virus. Format: cell-based.
In series [2] the test system is Reovirus-1. Put plainly: organism not typed. Type of series: cell-based. The following applies: Vero, read-out: EC50 Reovirus-1.
The test system of series [3] is 3T3 cells (embryonal murine fibroblasts). Put plainly: Cytotoxic effects on embryonal murine fibroblasts 3T3. Format: cell-based, mouse. In short, it runs like this:
(§1)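 Cells grown as monolayers in DMEM with 10% FBS, 2 mM L-glutamine, 100 U/ml penicillin and 100 μg/ml streptomycin at 37 °C, 5% CO2. 5000 cells/well seeded on day 0. Compound added in five 10-fold dilutions (0.01–100 μM); final DMSO ≤0.1%. Cells incubated 72 h, then MTT; absorbance converted to percentage growth vs same-plate untreated controls. Quadruplicate points in three experiments; ANOVA with Tukey post-hoc test.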

Series [4] relates to all tested malignant cell lines. Put plainly: Cytostatic activity on the whole panel of malignant cell lines. Type of series: cell-based. In short, it runs like this:
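Malignant lines HeLa, SW620, MiaPaCa-2, HepG2 and CFPAC-1 grown as monolayers in DMEM with 10% FBS at 37 °C, 5% CO2. Plated at 5000 cells/well and exposed 72 h to five 10-fold dilutions (0.01–100 μM), with DMSO ≤0.1%. Growth read by MTT and converted to percentage growth by NIH formulas. Quadruplicate points in three experiments; ANOVA with Tukey post-hoc test.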

Series [5] concerns HeLa cells (cervical carcinoma). Put plainly: Antiproliferative assay. Type of series: cell-based, human. In short, it runs like this: as §1
For series [6], the system named is human embryonic lung cells (HEL). Put plainly: Cytostatic activity. Type of series: cell-based. In short, it runs like this: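 HEL cells seeded at 5 × 10^3 cells/well and allowed to proliferate 24 h. Medium with varying compound concentrations then added, and cells incubated 3 days at 37 °C. Cell number counted by Coulter counter. CC50 (50% reduction in proliferation vs untreated controls) read from plots of cell number (% of control) against concentration.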

In series [7] the test system is Crandell-Rees feline kidney cells (CRFK).
In series [8] the test system is Madin Darby canine kidney (MDCK) cells.
Series [9] relates to human cytomegalovirus (HCMV). Nature of the series: Anti-HCMV activity in HEL cells, strain not told apart in the statement. The following applies: compared to compound 3. Type of series: cell-based.
For series [10], the system named is Punta Toro virus. Put plainly: microbe, parasite or virus in culture. Conditions: Vero, read-out: EC50 Punta Toro virus. Format: cell-based.
In series [11] the test system is African green monkey kidney epithelial cells (Vero). The following applies: alteration of normal cell morphology, listed as C00010.

In general, EC50 refers to the concentration needed to bring the measured effect to its halfway point. Consider `Nc1ncnc2c1ncn2C[C@H](O)CO` [(S)-DHPA, (S)-9-(2,3-dihydroxypropyl)adenine, reference compound], for which the half-maximal effective concentration (EC50) in [1] and in series [2] was above 250 µM throughout.

`O=C1NC(O)(/C=C\n2cc(I)c3c(Cl)ncnc32)C(OCc2ccccc2)=C1OCc1ccccc1` (centres unmarked) [Compound 12, 3,4-di-O-benzyl-5-(9-(6-chloro-7-iodo-7H-pyrrolo[2,3-d]pyrimidine-9-yl)-vinyl)-5-hydroxy-1H-pyrrolo-2(5H)-one]: the “cytotoxic effects on 3T3 cells (in words)” value in series [3] is “moderate or low cytotoxic effects”. For the same compound, in series [4], the “cytostatic activity on the malignant cell line panel (in words)” value (“cytostatic activity” below) is “weak and nonselective antiproliferative activity; also recorded: no marked cytostatic nor antiviral activities”.

In the case of `O=C1O/C(=C\Cn2cnc3c(Cl)c(F)nc(F)c32)C(OCc2ccccc2)=C1OCc1ccccc1` [Compound 3, 3,4-di-O-benzyl-5-(7-(3-chloro-2,6-difluoro-1H-imidazo[4,5-c]pyridine-7-yl)ethylidene)furan-2(5H)-one], the “activity / cytostatic effects on HeLa cells (in words)” value (from here on “activity / cytostatic effects”) in series [5] is reported as “did not show any cytostatic effects”. In addition, in series [6], the “cytotoxic effects on HEL cells (in words)” value is “without cytotoxic effects; also recorded: did not show any cytostatic effects”. For the same compound, the EC50 in [1] and in series [2] was above 20 µM in each case. In [3], the “cytotoxic effects on 3T3 cells (in words)” value was “did not show any cytostatic effects”. In addition, the “cytostatic effects on CRFK cells (in words)” value in [7] is “did not show any cytostatic effects”. In series [8], the “cytostatic effects on MDCK cells (in words)” value is on record as “did not show any cytostatic effects”.

As for `Nc1nc(F)c(Cl)c2c1ncn2CCC1(O)NC(=O)C(OCc2ccccc2)=C1OCc1ccccc1` (centres unmarked) [Compound 7, 5-(9-(6-amino-3-chloro-2-fluoro-1H-imidazo[4,5-c]pyridine-9-yl)ethyl)-3,4-di-O-benzyl-5-hydroxy-1H-pyrrolo-2(5H)-one], in series [9], the “anti-HCMV activity (in words)” value was “lost anti-HCMV activity; also recorded: loss of anti-HCMV activity”.

Regarding `O=C1O/C(=C\Cn2cnc3cc[nH]c3c2=O)C(OCc2ccccc2)=C1OCc1ccccc1` [Compound 14, 3,4-di-O-benzyl-5-(1-(3H-pyrrolo[3,2-d]pyrimidine-4(5H)-one-1-yl)ethylidene)furan-2(5H)-one], the “cytotoxic effects on 3T3 cells (in words)” value in [3] is on record as “without cytotoxic effects”.

Regarding `O=C1O/C(=C\Cn2cnc3cncc(Br)c32)C(OCc2ccccc2)=C1OCc1ccccc1` [Compound 1, 3,4-di-O-benzyl-5-(9-(3-bromo-1H-imidazo[4,5-c]pyridine-9-yl)ethylidene)furan-2(5H)-one], the “activity / cytostatic effects” value in series [5] was “moderate activity”. Further, the “cytotoxic effects on 3T3 cells (in words)” value in [3] was “low cytotoxic effects; also recorded: moderate or low cytotoxic effects”. Further, the “cytostatic activity” value in series [4] was “weak and nonselective antiproliferative activity”.

Regarding `NC(=O)c1ncn([C@@H]2O[C@H](CO)[C@@H](O)[C@H]2O)n1` [Ribavirin, reference compound], the EC50 in [10] is 150 ± 141 µM; in [2] it was above 250 µM.

With `O=C1O/C(=C\Cn2cnc3c(F)nc(F)c(Cl)c32)C(OCc2ccccc2)=C1OCc1ccccc1` [Compound 2, 3,4-di-O-benzyl-5-(9-(3-chloro-2,6-difluoro-1H-imidazo[4,5-c]pyridine-9-yl)ethylidene)furan-2(5H)-one], in series [5], the “activity / cytostatic effects” value is on record as “no cytostatic effects”. The EC50 in series [1] and in [2] was above 20 µM each time. In [11], this compound showed an MCC of at least 20 µM.

For `O=C1O/C(=C\Cn2cc(I)c3c(Cl)ncnc32)C(OCc2ccccc2)=C1OCc1ccccc1` [Compound 10, 3,4-di-O-benzyl-5-(9-(6-chloro-7-iodo-7H-pyrrolo[2,3-d]pyrimidine-9-yl)ethylidene)furan-2(5H)-one], the “cytostatic activity” value in series [4] is “no marked cytostatic nor antiviral activities”.

On to `O=C1O/C(=C\Cn2cnc3c(Cl)c(F)nc(F)c32)C(O)=C1O` [Compound 8, 5-(2-(7-chloro-4,6-difluoro-3H-imidazo[4,5-c]pyridine-3-yl)ethylidene)-3,4-dihydroxyfuran-2(5H)-one], for which the “anti-HCMV activity (in words)” value in series [9] was “loss of anti-HCMV activity”.

On to `O=C1NC(O)(CCn2cnc3cncc(Br)c32)C(OCc2ccccc2)=C1OCc1ccccc1` (centres unmarked) [Compound 6, 3,4-di-O-benzyl-5-(9-(3-bromo-1H-imidazo[4,5-c]pyridine-9-yl)ethyl)-5-hydroxy-1H-pyrrolo-2(5H)-one], for which the “cytotoxic effects on 3T3 cells (in words)” value in series [3] is listed as “moderate or low cytotoxic effects”. For the same compound, the “cytostatic activity” value in series [4] is “weak and nonselective antiproliferative activity”.
